Assay results reported in paper PMC6175093 (Journal of Clinical Pharmacology, 2018).
Where two headings read alike, the source gives them in different places. Blank lines part the entries; values can stand above or below the molecule they belong to.

Legend:
[1] = assay type: in vivo, human; details: metabolite; for t½: mean (SD); for Tmax: median (minimum, maximum)
Procedure, shortened: (§1)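 Randomized two-sequence crossover in healthy adults, ≥10-day washout. Single oral 4-mg rosiglitazone was given alone on day 1, or on day 3 of the test compound regimen (1250 mg loading dose on day 1, then 750 mg once daily for 7 more days), after a 10-h fast. K2EDTA blood was drawn predose to 120 h and plasma stored at ~−70°C. LC-MS/MS, LLOQ 0.500 ng/mL. GMR (90%CI) came from a linear mixed effect model.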

[2] = Safety and tolerability in phase 1 study; assay type: in vivo, human
Procedure, shortened: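 Healthy adults in a two-period crossover: single oral 4-mg rosiglitazone alone, and the test compound (1250 mg on day 1, 750 mg daily for 7 days) with rosiglitazone on day 3. Dosing was fasted. Adverse events were recorded from informed consent until 14 days after the last dose and graded by intensity.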

[3] = assay type: in vivo, human; details: for AUC / AUC_%Extrap_obs: geometric mean (CV%)
Procedure, shortened: as §1

[4] = tested on: CYP2C8; assay: In vitro CYP2C8 inhibition; assay type: in vitro ADME
[5] = tested on: other CYP isoforms; details: ref Wring SA, Park SM, unpublished data on file; cited from earlier work
[6] = tested on: Candida species; details: in vivo murine models for invasive fungal infections with Candida species; cited from earlier work
[7] = tested on: Candida and Aspergillus species clinical isolates; details: cited from earlier work
[8] = cited from earlier work
[9] = Phase 1 study: plasma PK of SCY‐078 after loading dose and repeat daily doses; assay type: in vivo, human
Procedure, shortened: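 Healthy adults fasted 10 h, then took the oral test compound: 1250-mg loading dose on day 1, then 750 mg once daily for 7 more days. Blood was drawn predose and 0.5–24 h on day 1, predose and 0.5–16 h on day 3, and as troughs before dosing on days 4–8. K2EDTA plasma was centrifuged at 2000 g and stored at ~−70°C. Validated LC-MS/MS, LLOQ 5.00 ng/mL.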

[10] = tested on: CYP2C8; details: inhibition of CYP2C8‐mediated N‐desethyl‐amodiaquine activity; ref Wring SA, Park SM, unpublished data on file; cited from earlier work
[11] = phase 1 drug‐drug interaction study; cited from earlier work
[12] = rosiglitazone 4 mg + SCY‐078 750 mg, day 3, n = 17, geometric mean (CV%)
[13] = rosiglitazone 4 mg + SCY‐078 750 mg, day 3, n = 17
[14] = rosiglitazone 4 mg alone, day 1, n = 17, geometric mean (CV%)
[15] = rosiglitazone 4 mg alone, day 1, n = 17
[16] = all treatments pooled, 24 subjects
[17] = both, human, plasma, oral, 4 mg
[18] = both, human, plasma, po, 1250 mg

AUC ([1]; 0 to infinity, rosiglitazone 4 mg + SCY‐078 750 mg, day 3, n = 17, geometric mean (CV%)): 2260 (15.5) μg·hr/mL
AUC0‐24h GMR rosiglitazone + SCY‐078 vs rosiglitazone alone ([1]; geometric mean ratio (90%CI)): 0.97 (0.89‐1.06)
AUC0‐last GMR rosiglitazone + SCY‐078 vs rosiglitazone alone ([1]; geometric mean ratio (90%CI)): 1.03 (0.95‐1.12)
AUC GMR rosiglitazone + SCY‐078 vs rosiglitazone alone ([1]; geometric mean ratio (90%CI)): 1.03 (0.95‐1.12)
Cmax GMR rosiglitazone + SCY‐078 vs rosiglitazone alone ([1]; geometric mean ratio (90%CI)): 0.97 (0.88‐1.07)
AUC0‐24h [1, 12]: 1.31 µg·h/mL
AUC0‐last [1, 12]: 2.24 µg·h/mL
AUC_%Extrap_obs [1, 12]: 0.90 (45.6) %
Cmax [1, 12]: 70.4 (16.4) ng/mL
t½ [1, 13]: 15.2 (2.3) h
Tmax [1, 13]: 8.0 (6.0, 16.0) h
AUC0‐24h [1, 14]: 1.34 µg·h/mL
AUC0‐last [1, 14]: 2.17 µg·h/mL
AUC_%Extrap_obs [1, 14]: 0.91 (52.4) %
Cmax [1, 14]: 72.8 (17.6) ng/mL
t½ [1, 15]: 14.5 (2.4) h
Tmax [1, 15]: 6.0 (4.0, 12.0) h
Compound: O=C1NC(=O)C(Cc2ccc(OCCNc3ccccn3)cc2)S1 (stereo not shown) [N‐Desmethylrosiglitazone, N‐desmethylrosiglitazone]

Compound: CN(CCOc1ccc(CC2SC(=O)NC2=O)cc1)c1ccccn1 (stereo not shown) [Rosiglitazone, rosiglitazone]
treatment‐emergent AE: diarrhea ([2]; all treatments pooled (rosiglitazone alone and with SCY‐078), 24 subjects): 58.3%
serious AEs and deaths [2, 16]: no serious AEs
treatment‐emergent AE: abdominal pain [2, 16]: 41.7%
treatment‐emergent AE: contact dermatitis [2, 16]: 8.3%
treatment‐emergent AE: dizziness [2, 16]: 8.3%
treatment‐emergent AE: headache [2, 16]: 16.7%
treatment‐emergent AE: menstruation irregularity [2, 16]: 12.5%
treatment‐emergent AE: nausea [2, 16]: 41.7%
treatment‐emergent AE: somnolence [2, 16]: 8.3%
treatment‐emergent AE: vomiting [2, 16]: 25%
tolerability ([2]; rosiglitazone in the presence and absence of repeat doses of SCY‐078, healthy subjects): generally well tolerated
Cmax [3, 17]: 295 ng/mL
Tmax [3, 17]: 0.5 h
half-life [3, 17]: 3.7 h
AUC ([3]; both, human, plasma, oral, AUC0‐24h, rosiglitazone 4 mg + SCY‐078 750 mg, day 3, n = 17): 1420 µg·h/mL
AUC ([3]; both, human, plasma, oral, AUC0‐last, rosiglitazone 4 mg + SCY‐078 750 mg, day 3, n = 17): 1440 µg·h/mL
AUC0‐24h GMR rosiglitazone + SCY‐078 vs rosiglitazone alone ([3]; geometric mean ratio (90%CI)): 0.98 (0.89‐1.08)
AUC0‐last GMR rosiglitazone + SCY‐078 vs rosiglitazone alone ([3]; geometric mean ratio (90%CI)): 0.99 (0.90‐1.10)
AUC GMR rosiglitazone + SCY‐078 vs rosiglitazone alone ([3]; geometric mean ratio (90%CI)): 0.99 (0.90‐1.10)
Cmax GMR rosiglitazone + SCY‐078 vs rosiglitazone alone ([3]; geometric mean ratio (90%CI)): 0.80 (0.70‐0.90)
AUC_%Extrap_obs [3, 13]: 0.71 (62.2) %
AUC_%Extrap_obs [3, 15]: 0.58 (74.3) %

Compound: CC(C)[C@@H](C)[C@@]1(C)CC[C@]2(C)[C@H]3CC[C@@H]4[C@@]5(COC[C@@]4(C)[C@@H](OC[C@](C)(N)C(C)(C)C)[C@H](n4ncnc4-c4ccncc4)C5)C3=CC[C@@]2(C)[C@@H]1C(=O)O [SCY‐078]
unbound concentration in plasma as % of the CYP2C8 IC50 ([4]; day 3 Cmax, based on 99.7% binding to plasma proteins): ~3%
plasma Cmax exceeds the in vitro CYP2C8 IC50 ([4]; day 3 total Cmax vs IC50): approximately 4 fold
IC50 values for other CYP isoforms, fold higher than CYP2C8 [5]: > 5 fold
efficacy target exposure [6]: 11.2 μg·h^2/mL
in vitro activity against Candida and Aspergillus species clinical isolates [7]: potent in vitro activity
activity against azole‐resistant, most echinocandin‐resistant, and multidrug‐resistant strains of Candida species ([7]; in vitro): retained activity
binding to plasma proteins [8]: 99.7%
Tmax ([9]; both, human, plasma, oral): 6 h
AUC [9, 18]: 11.6 µg·h/mL
Tmax [9, 18]: 6 h
concentration at 24 h [9, 18]: 294 ng/mL
Cmax ([9]; both, human, plasma, po, 1250 mg, Cmax, day 1, oral 1250‐mg loading dose, fasted, geometric mean (CV%)): 783 ng/mL
maximum concentration in plasma ([9]; day 3, once‐daily oral regimen, molar equivalent of ∼0.93 μg/mL): 1.28 µM
absorption ([9]; following the loading dose and repeated daily doses): well absorbed
IC50 [10]: ~300 nM
interaction with tacrolimus [11]: no clinically relevant interaction
